STAT1 blocker: reduces IFN-gamma driven STAT1 reporter signal. NIH 3T3 STAT1-luciferase reporter, luminescence. actives 0.35% (n = 200,000). inhibition, % at 5.5 µM;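 active = inhibition above a set limit, the mean inhibition across all tested compounds plus 3 SD, cut at about 34% in these data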;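 note: 0% = IFN-gamma with DMSO and 100% = IFN-gamma with 300 µM nifuroxazide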
NF-kB neuron act: raises NF-kB expression in human neuronal cells; NF-kB reporter expression; stronger effect = higher value; fold change at 12.5 µM; actives 1.6% (n = 190,000); in the data active = fold change above about 3.3
APP 5'UTR act: APP 5'UTR luciferase reporter activation; SH-SY5Y APP 5'UTR luciferase reporter, luminescence; zero percent = DMSO vehicle wells; AID 1276; actives 1% (n = 190,000); activation, % at 2 µM;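 active = activation above a set limit, based on mean plus 3 SD of controls, cut at about 140% in these data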
STAT1 act-1: STAT1 signaling activation; NIH 3T3 STAT1-luciferase reporter, IFN-gamma, luminescence; 100% = IFN-gamma alone, no compound; activation (% of control), % at 5.5 µM; actives 2.6% (n = 200,000); AID 932;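 active = activation above the screen-wide mean activation plus 3 SD, cut at about 130% in these data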;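 note: raw ratio to IFN-gamma control signal so 100% means no change and 0% no light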
STAT3 act-1: activators of IL-6 induced STAT3 signaling; actives 0.91% (n = 190,000); AID 871; U3A cells, IL-6 STAT3-luciferase reporter, luminescence; 100% = signal with IL-6 EC80 alone; activation (% of control), % at 5.6 µM;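 active = activation above the screen-wide mean of compound activation plus 3 SD, cut at about 130% in these data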;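 note: 0% = background luminescence of wells with medium and substrate only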
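System – human U3A cells carrying STAT3-luciferase construct · Probe or stimulus – Interleukin-6, 33 ng/mL · Schedule – compound 1 h, then IL-6 6 h at 37 °C · Signal – luminescence from STAT3-driven luciferase reporter · Evaluation – percent of IL-6-only median luminescence · Benchmarks – IL-6-only high control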
STAT3 inh: STAT3 signaling inhibition; U3A cells, IL-6 STAT3-luciferase reporter, luminescence; host cell line lacks STAT1; inhibition, % at 5.5 µM; actives 0.89% (n = 190,000); AID 862;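 active = inhibition above the mean inhibition across all screened compounds plus 3 SD, cut at about 44% in these data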;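 note: 0% = DMSO only wells and 100% = 100 µM nifuroxazide control wells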
STAT3 act-2: confirmation of STAT3 signaling activators | shares compounds with STAT3 act-1 | actives 64% (n = 1,200) | AID 1267 | potentiation (% of control), % at 5.7 µM | U3A STAT3-luciferase reporter, IL-6 potentiation, luminescence; U3A cells lack STAT1; 100 means same as IL-6 alone;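 active = percent activation of the STAT3 luciferase reporter above a set limit taken from the earlier primary screen, cut at about 130% in these data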;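 note: 0% = background signal of medium plus substrate and 100% = median of IL-6 with DMSO wells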
NFkB act 2: NF-kappaB activation in STAT3 activator counter-screen. shares compounds with STAT3 act-1. human cells, NF-kappaB reporter activation. activation (% of control), % at 5.7 µM. actives 11% (n = 1,200). AID 1309; in the data active = activation above about 120%;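 note: reporter induced by TNF-alpha stimulation; 100% = median of stimulated DMSO wells and 0% = no signal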
STAT1 act-2: activates STAT1, counter-screen to STAT3 activators; AID 1318; actives 13% (n = 1,200); shares compounds with STAT3 act-1; NIH 3T3 STAT1-luciferase reporter, IFN-gamma, luminescence; activation (% of control), % at 5.7 µM;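 active = activation above the solvent-only control well mean plus 3 SD, set per screening run, cut at about 120% in these data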;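 note: 100% = IFN-gamma with DMSO median signal so 100% means no change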
Active calls of the source: *; . = no result given. Sampled rows, rich in hits. Any-hit rate of the full collection: about 5.1%.

SMILES	STAT1 blocker	NF-kB neuron act	APP 5'UTR act	STAT1 act-1	STAT3 act-1	STAT3 inh	STAT3 act-2	NFkB act 2	STAT1 act-2
CN1N=C(C(=O)N2CCc3c([nH]c4ccccc34)C2c2c(F)cccc2Cl)CCC1=O (stereo not given)	-11	1.7	22	110	154*	-53	150*	104	114
Oc1ccc2ccccc2c1/C=N/Nc1ccccc1	8	1.4	16	93	151*	-59	150*	110	82
Brc1ccc(-c2cn3c(n2)CCc2ccc4cccnc4c2-3)cc1	5	0.54	8	96	157*	-67	149*	101	89
O=C(Nc1ccc(Cl)cn1)c1ccc2ccccc2n1	-14	3.2	10	112	178*	-82	192*	130*	137*
CC(C)CC1(C)NC(=O)N(CC(=O)Nc2ccc3c(c2)CCC3)C1=O (stereo not given)	-11	1	-13	108	119	-15	.	.	.
COC(=O)c1ccc(NC(=O)C2CC(=O)N(c3ccc(C)cc3)C2)cc1 (stereo not given)	-11	1.2	5	111	104	0	.	.	.
COc1ccc(Br)cc1C(=O)Nc1cccc(C)c1	2	1.1	15	98	157*	-67	139*	107	95
CN(Cc1ccccc1)Cc1c[nH]c2ccccc12	-2	1.1	5	102	158*	-64	141*	102	95
O=C(Nc1cccc([N+](=O)[O-])c1)c1ccc(-c2ccccc2)cc1	-1	1	29	101	89	13	.	.	.
CN(C)C(=O)COC(=O)/C=C/c1ccccc1[N+](=O)[O-]	25	0.74	8	77	162*	-73	143*	104	73
Cc1ccc(NC(=O)CSc2nc3c([nH]c4ccccc43)c(=O)n2C)cc1	16	1.1	-17	85	112	-5	.	.	.
O=C(c1ccc(Cl)cc1)c1cnc(-c2ccc(Cl)cc2)s1	11	1.1	12	90	92	12	.	.	.
Cc1ccccc1-c1nnn(CC(=O)Nc2cccc(S(N)(=O)=O)c2)n1	-9	1.9	4	107	99	4	.	.	.
COc1ccc2c(c1)c1nnc(SC)nc1n2C	-27	1.3	11	124	160*	-65	171*	113	128*
Cc1cc(C(=O)CSc2nnnn2C)c(C)n1CCc1ccc(F)cc1	-3	1.6	-6	103	100	7	.	.	.
O=C(NCCC1=CCCCC1)C1CCN(S(=O)(=O)c2cccc3cccnc23)CC1	-8	0.61	11	108	108	-4	.	.	.
Cc1cc(C)n(-c2nc(C)nc3c2cnn3-c2ccccc2)n1	-6	1.2	9	106	155*	-60	151*	108	99
COc1cccc(NC(=O)C(c2ccccc2)N2CCCC2)c1 (stereo not given)	-7	1.4	13	105	98	6	.	.	.
COc1ccc2c(c1)c1nnc(SCC(=O)N3C(C)CCCC3C)nc1n2C (stereo not given)	-5	0.43	7	105	95	8	.	.	.
O=C(CCn1nnc2ccccc21)N1CCC(O)(c2cccc(F)c2)CC1	0	1.3	23	99	104	0	.	.	.
Cc1cc(C2=NNC(=NC3CC3)SC2)c(C)n1-c1c(C)n(C)n(-c2ccccc2)c1=O	3	1.2	-16	97	96	8	.	.	.
CCN(CC)P(=O)(Nc1ccc(C)cc1Br)c1ccc(N(C)C)cc1NC(=O)c1ccco1 (stereo not given)	-4	0.65	8	103	150*	-58	144*	103	111
CC(C)(C)C(=O)COC(=O)c1ccccc1O	-2	1.1	9	102	101	2	.	.	.
COC(=O)c1nn(-c2nc(-c3cccc(OC)c3)cc(C(F)(F)F)n2)cc1[N+](=O)[O-]	-10	1.1	-13	108	105	-4	.	.	.

Bioassay records (PubChem)
